Measurements collected from several papers.
Each line is one published result; the experiments were not run side by side.
Target: Serine/threonine-protein kinase PAK 5 (PAK5, Homo sapiens, UniProt Q9P286)

| SMILES | read-out | method | tested at | remaining binding [%] |
| --- | --- | --- | --- | --- |
| CCN1CCN(Cc2ccc(C(=O)Nc3ccc(C)c(Oc4ccc5c(c4)CC(=O)N5)c3)cc2C(F)(F)F)CC1 | binding | competition with immobilised ligand | 1 µM | 86 |
| CN(c1nccc(-c2cnn3ncccc23)n1)C1CC1 | binding |  | 1 µM | 100 |
| COc1ncc2cc3ccccc3nc2c1C#N | cell-free assay | competition with immobilised ligand | 5 µM | 100 |
| CS(=O)(=O)c1cc(C2(NC(=O)c3cncc4c3cnn4-c3ccc(F)cc3)CC2)ccn1 | cell-free assay | competition with immobilised ligand | 1 µM | 100 |
| CC1CCCN1c1nccc(-c2cnn3ncccc23)n1 (stereo not drawn) | binding |  | 1 µM | 70 |
| COc1cnc(Nc2cccc(S(N)(=O)=O)c2)nc1N1CCN(c2ccccc2)CC1 | binding | competition with immobilised ligand | 1 µM | 69 |
| FC(F)(F)Oc1cccc(-c2cnc3ccc(-c4ccncc4)nn23)c1 | cell-free assay | competition with immobilised ligand | 5 µM | 43 |
| CO[C@H]1CC[C@H](CNc2ccc(S(=O)(=O)NC(=O)c3ccc(N4CCN(CC5=C(c6ccc(Cl)cc6)CC(C)(C)CC5)CC4)cc3Oc3cnc4[nH]ccc4c3)cc2[N+](=O)[O-])CC1 | cell-free assay | competition with immobilised ligand | 1 µM | 99 |
| CN(C)c1ncc(F)c(-c2cnn3ncccc23)n1 | binding |  | 1 µM | 76 |
| Cc1cnc(Nc2ccc(C(=O)N3CCC(N4CCCC4)CC3)cc2)nc1-c1cc2ccccc2s1 | binding | competition with immobilised ligand | 1 µM | 68 |
| N[C@@H]1CCN(c2nccc(-c3cnn4ncccc34)n2)C1 | binding |  | 1 µM | 78 |
| CN(C)c1ncnc(-c2ccc3nc(Nc4cc(CN5CCN(C(=O)CC(F)(F)F)CC5)ccn4)[nH]c3c2)c1Cl | cell-free assay | competition with immobilised ligand | 1 µM | 85 |
| O=C(c1ccc(Nc2nccc(-c3cc4ccccc4s3)n2)cc1)N1CCC(N2CCCC2)CC1 | binding | competition with immobilised ligand | 1 µM | 79 |
| CN(C)c1nccc(-c2cnn3ncccc23)n1 | binding |  | 1 µM | 92 |
| O=C(c1ccc(Nc2ncc(Cl)c(-c3cc4ccccc4s3)n2)cc1)N1CCC(N2CCCC2)CC1 | binding | competition with immobilised ligand | 1 µM | 77 |
| COc1ccc2c(O[C@@H]3C[C@H]4C(=O)N[C@]5(C(=O)O)CC5/C=C\CCCCC[C@H](NC(=O)OC5CCCC5)C(=O)N4C3)cc(-c3csc(NC(=O)C(C)C)n3)nc2c1C (stereo partly drawn) | cell-free assay | competition with immobilised ligand | 1 µM | 100 |
| O=C(NCC1CCOCC1)c1n[nH]cc1NC(=O)c1c(F)cccc1F | binding | competition with immobilised ligand | 1 µM | 79 |
| COc1ccc2c(c1)O[C@H](c1ccc(OC)c(OC)c1)C[C@@H]2NC(=O)C1(c2ccc3c(c2)OC(F)(F)O3)CC1 | cell-free assay | competition with immobilised ligand | 1 µM | 100 |
| CNC(=O)[C@@H]1CC[C@@H](n2c(-c3ccc4cnccc4c3)nc3ccc(C(=O)NCc4cccc(C(N)=O)c4)cc32)C1 | binding | competition with immobilised ligand | 1 µM | 100 |
| CN(CCCC(F)(F)F)c1nccc(-c2cnn3ncccc23)n1 | binding |  | 1 µM | 100 |
| O=C(NCCCC1CCCCC1)c1ccc(CNC(=O)c2cnn(-c3ccccc3)c2C(F)(F)F)cc1 | cell-free assay | competition with immobilised ligand | 0.1 µM | 100 |
